system: Epithelial cell; assay: Recovery of short-circuit current in dog primary bronchial epithelial cells; format: functional, Canis lupus familiaris
In short: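 Canine primary bronchial epithelial monolayers in modified Ussing chambers, KRB pH 7.4, 37 °C, voltage clamped to 0 mV. After a full apical concentration-effect series, the mucosal bath was replaced with KRB three consecutive times. Short-circuit current was read 3 min after the third wash and expressed as percent of starting (basal) current.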

| Compound | Activity |
| --- | --- |
| N/C(=N\C(=O)c1nc(Cl)c(N)nc1N)NCCCCc1ccc(CO)cc1 | 20% |
| N/C(=N\C(=O)c1nc(Cl)c(N)nc1N)NCCCCc1ccccc1 | 16% |
| COc1ccc(CCCC/N=C(\N)NC(=O)c2nc(Cl)c(N)nc2N)cc1 | 19% |
| N/C(=N\C(=O)c1nc(Cl)c(N)nc1N)NCCCCc1cccc(OCCO)c1 | 30% |
| N/C(=N\C(=O)c1nc(Cl)c(N)nc1N)NCCCCc1ccc(OC[C@H](O)CO)cc1 | 25% |
| N/C(=N\C(=O)c1nc(Cl)c(N)nc1N)NCc1ccccc1 [BENZAMIL] | 47% |
| N/C(=N\C(=O)c1nc(Cl)c(N)nc1N)NCCCCc1ccc(C(=O)O)cc1 | 65% |
| COC(=O)c1ccc(CCCC/N=C(\N)NC(=O)c2nc(Cl)c(N)nc2N)cc1 | 13% |
| COc1ccc(CCC/N=C(\N)NC(=O)c2nc(Cl)c(N)nc2N)cc1 | 57% |
| N/C(=N\C(=O)c1nc(Cl)c(N)nc1N)NCCCCc1ccc(O)c(O)c1 | 45% |
| N/C(=N\C(=O)c1nc(Cl)c(N)nc1N)NCCCCc1ccc(OCCC(=O)O)cc1 | 65% |
| N/C(=N\C(=O)c1nc(Cl)c(N)nc1N)NCCCCc1ccc(OS(=O)(=O)O)cc1 | 53% |
| N=C(NC(=O)c1nc(Cl)c(N)nc1N)Nc1ccccc1 | 15% |
| N/C(=N\C(=O)c1nc(Cl)c(N)nc1N)NCCCc1ccc(O)cc1 | 65% |
| COc1ccc(OCCC/N=C(\N)NC(=O)c2nc(Cl)c(N)nc2N)cc1 | 25% |
| N/C(=N\C(=O)c1nc(Cl)c(N)nc1N)NCCCc1ccccc1 | 23% |
| N/C(=N\C(=O)c1nc(Cl)c(N)nc1N)NCCCCCCCCc1ccccc1 | 12% |
| N/C(=N\C(=O)c1nc(Cl)c(N)nc1N)NCCCCc1ccccc1OCC(O)CO (configuration not stated) | 63% |
| N/C(=N\C(=O)c1nc(Cl)c(N)nc1N)NCCCCc1ccc(OCC(=O)O)cc1 | 79% |
| N/C(=N\C(=O)c1nc(Cl)c(N)nc1N)NCCCCCc1ccccc1 | 6% |
| N/C(=N\C(=O)c1nc(Cl)c(N)nc1N)NCCCCCc1ccc(O)cc1 | 29% |

| Compound | Activity |
| --- | --- |
| N/C(=N\C(=O)c1nc(Cl)c(N)nc1N)NCCCCCCc1ccccc1 | 12% |
| N/C(=N\C(=O)c1nc(Cl)c(N)nc1N)NCCCCc1ccccc1OCCO | 21% |
| CCCCCCCC/N=C(\N)NC(=O)c1nc(Cl)c(N)nc1N | 7% |
| N/C(=N\C(=O)c1nc(Cl)c(N)nc1N)NCCCCc1cccc(O)c1 | 14% |
| N/C(=N\C(=O)c1nc(Cl)c(N)nc1N)NCCCCc1ccc(OC2O[C@H](C(=O)O)[C@@H](O)[C@H](O)[C@H]2O)cc1 (some centres not stated) | 86% |
| N/C(=N\C(=O)c1nc(Cl)c(N)nc1N)NCCCCc1ccc(OCC(O)CO)cc1 (configuration not stated) [552-02 FREE BASE] | 20% |
| N/C(=N\C(=O)c1nc(Cl)c(N)nc1N)NCCO | 77% |
| N/C(=N\C(=O)c1nc(Cl)c(N)nc1N)NCCCOc1ccc(O)cc1 | 73% |
| N/C(=N\C(=O)c1nc(Cl)c(N)nc1N)NCCCCc1cccc(OCC(O)CO)c1 (configuration not stated) | 37% |
| CCCCCC/N=C(\N)NC(=O)c1nc(Cl)c(N)nc1N | 24% |
| N=C(N)NC(=O)c1nc(Cl)c(N)nc1N [AMILORIDE] | 96% |
| N/C(=N\C(=O)c1nc(Cl)c(N)nc1N)NCCCCc1ccc(O)cc1 | 24% |
| N/C(=N\C(=O)c1nc(Cl)c(N)nc1N)NCCCCc1ccccc1O | 11% |
| N/C(=N\C(=O)c1nc(Cl)c(N)nc1N)NCCCCc1ccc(OCCO)cc1 | 29% |
| COc1ccc(CCCCC/N=C(\N)NC(=O)c2nc(Cl)c(N)nc2N)cc1 | 5.5% |
| N/C(=N\C(=O)c1nc(Cl)c(N)nc1N)NCCCCc1ccc(N)cc1 | 36% |
| N/C(=N\C(=O)c1nc(Cl)c(N)nc1N)NCCc1ccc(O)cc1 | 65% |
| COc1ccc(COCC/N=C(\N)NC(=O)c2nc(Cl)c(N)nc2N)cc1 | 72% |
| N/C(=N\C(=O)c1nc(Cl)c(N)nc1N)NCCCCc1ccc(OCCCO)cc1 | 17% |
| N/C(=N\C(=O)c1nc(Cl)c(N)nc1N)NCCc1ccccc1 | 21% |
| N/C(=N\C(=O)c1nc(Cl)c(N)nc1N)NCCCCc1ccc(OC[C@@H](O)CO)cc1 | 18% |

Reference: ChEMBL document CHEMBL1138914, “Design, synthesis, and structure-activity relationships of novel 2-substituted pyrazinoylguanidine epithelial sodium channel blockers: drugs for cystic fibrosis and chronic bronchitis” (J Med Chem, 2006)
